Results taken from paper PMC9371711 (Proceedings of the National Academy of Sciences of the …, 2022).
One block for each compound: values may come before it.

Key:
[1] = In vivo brain biodistribution, LC-MS/MS; parameters: species or system C57BL/6 mice; conditions: i.v., 30 min after dosing
[2] = test system: TB43, TB48, GBM59, GBM96 primary GBM cultures; assay: Proliferation of primary GBM cultures with EMA401, A3E, TMZ, CCK8; format: cell-based, human; conditions: for sensitivity of GBM96: GBM96 (lacks AGTR1), A3E 10 μM
U87-GFP/luc tumors [3] = assay: Orthotopic; format: in vivo, BALB/c nude mice
Procedure, shortened: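 2 × 10⁵ U87-GFP/luc cells were implanted into the right cerebral cortex. After 7 d, mice were randomised to test compound or vehicle (PBS, 5% DMSO, 5% solutol), n = 6 each, dosed daily i.p. for 14 d. IVIS bioluminescence was imaged twice weekly and body weight tracked. Tumour sections were scored for H&E tumour area, fluorescent integrin β3 intensity and TUNEL intensity.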

U87-GFP/luc tumors [4] = assay: Subcutaneous U87-GFP/luc xenograft model of GBM; format: in vivo, NSG mice
Procedure, shortened: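 2 × 10⁶ U87-GFP/luc cells were injected into the flanks of NSG mice. Once tumours were established, mice were randomised to test compound, comparators or vehicle (PBS, 5% DMSO, 5% solutol), n = 7–9 per group, and treated for 21 d. Tumour volume and final tumour weight are reported as mean ± SEM.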

TB77 cells [5] = assay: TB77 proliferation, CCK8; format: cell-based, human; conditions: 1, 10, 30 μM, 1% serum, CCK8 9 d posttreatment; P = 0.0011
TB48 spheroids = assay: Spheroid invasion in 50% Matrigel; format: cell-based, human; conditions: TB48, 30 μM
Procedure, shortened: (§1)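 Primary-cell spheroids were embedded in 50% Matrigel and exposed to test compound. Invasion was followed over time as the area covered by invading cells, by image thresholding. Values are mean area in pixels ± SEM. Groups were compared by ANOVA with Tukey's test.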

[6] = test system: TB48, TB77, GBM96 spheroids; assay: 3D spheroid growth, CCK8; format: cell-based, human; conditions: 10, 30, 50 μM, CCK8 9 d posttreatment
Procedure, shortened: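 TB48, TB77 and GBM96 primary cells grown as 3D spheroids were exposed to test compound at 10, 30 and 50 μM. Growth was read by CCK8 9 d posttreatment. Values are mean A450 normalised to untreated control ± SEM. Groups were compared by ANOVA with Tukey's test.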

TB77 cells [7] = assay: Cell cycle, propidium iodide flow cytometry; format: cell-based, human; conditions: 10, 30, 50 μM
TB77 cells [8] = assay: Muse Annexin V & Dead Cell Assay; format: cell-based, human; conditions: 10, 30, 50 μM; 24, 48, 72 h; time and dose dependent
hCMEC/D3 = assay: Endothelial cell tube formation with GBM-conditioned media; format: cell-based, human; conditions: 6-h incubation with media of TB77 treated with 30 μM EMA401
Procedure, shortened: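 Conditioned media came from untreated TB77 cells or TB77 treated with 10 μM AT1R antagonist and 30 μM test compound. hCMEC/D3 endothelial cells were incubated in these media for 6 h. Read-outs were total segment length (pixels) and number of meshes, as mean ± SEM. Groups were compared by ANOVA with Tukey's multiple comparisons.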

[9] = test system: TB26, TB43, TB48, GBM59, GBM96 primary GBM cultures; assay: Proliferation of AGTR2-expressing primary GBM cultures, CCK8; format: cell-based, human; conditions: GBM59, 1% serum, CCK8 9 d
Procedure, shortened: (§2)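 Primary GBM explants in 1% serum were exposed to test compound at 1, 10 and 30 μM. Viability was read by CCK8 9 d posttreatment. Values are mean A450 normalised to untreated control ± SEM.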

TB77 cells [10] = assay: RNA sequencing, whole-transcriptome analysis; format: cell-based, human; conditions: 30 µM, 24 h; for number of differentially expressed genes vs untreated control: P < 0.01; for number of unique differentially expressed genes: not shared with the other antagonist
GBM96 spheroids = assay: Spheroid invasion in 50% Matrigel; format: cell-based, human; conditions: GBM96, dose-dependent, area covered by invading cells
Procedure, shortened: as §1

rat AT1R = conditions: read-out: IC50 at rat AT1R; cited from earlier work
GBM31 = assay: Proliferation of GBM31; format: cell-based, human; conditions: 1, 10, 30 μM, 1% serum, CCK8 9 d
Procedure, shortened: as §2

[11] = cited from earlier work
[12] = test system: caspase-3/7 in TB77 cells; assay: Caspase-Glo 3/7 Assay; format: cell-based, human; conditions: 30 μM
[13] = test system: 8MG, TB26, TB77 GBM cells; assay: Growth of AT2R-expressing GBM cells with AngII and antagonists, low serum; format: cell-based, human; conditions: 1% FBS, 6 d; for effect of antagonist on AngII-enhanced growth: antagonist 10 μM + 10 nM AngII
Procedure, shortened: (§3)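 Cells in 1% FBS received 10 nM AngII, AT1R or AT2R antagonists at 10 μM, each antagonist plus AngII, or both antagonists together. Established lines were read by SRB staining and primary cultures by CCK8, 6 d posttreatment. Values are mean absorbance normalised to untreated control ± SEM. Groups were compared by ANOVA with Tukey's test.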

AT2R = conditions: cited from earlier work; for Kd: read-out: KD (Dissociation constant) for AT2R
GBM59 = assay: TMZ sensitivity of primary GBM cells, SRB; format: cell-based, human; conditions: TMZ 2-512 μM, 10% FBS, SRB after 9 days
TB82 = assay: Growth of GBM cells expressing AT1R but not AT2R with AngII, low serum; format: cell-based, human; conditions: 10 nM AngII, 1% FBS, 6 d
Procedure, shortened: as §3

Compound: COc1ccc2c(c1OCc1ccccc1)C[C@@H](C(=O)OCC(=O)NCCCC[C@H](NC(=O)CNC(=O)[C@H](CCCNC(=N)N)NC(=O)[C@H](CO)NC(=O)CNC(=O)CNC(=O)[C@H](Cc1ccc(O)cc1)NC(=O)[C@H](Cc1ccccc1)NC(=O)[C@H](Cc1ccccc1)NC(=O)[C@@H](NC(=O)COC(=O)[C@@H]1Cc3c(ccc(OC)c3OCc3ccccc3)CN1C(=O)C(c1ccccc1)c1ccccc1)[C@@H](C)O)C(=O)N[C@@H](CCCNC(=N)N)C(=O)N[C@@H](CC(N)=O)C(=O)N[C@@H](CC(N)=O)C(=O)N[C@@H](Cc1ccccc1)C(=O)N[C@@H](CCCCNC(=O)COC(=O)[C@@H]1Cc3c(ccc(OC)c3OCc3ccccc3)CN1C(=O)C(c1ccccc1)c1ccccc1)C(=O)N[C@H](C(=O)N[C@@H](CCC(=O)O)C(=O)N[C@@H](CCC(=O)O)C(=O)N[C@@H](Cc1ccc(O)cc1)C(=O)O)[C@@H](C)O)N(C(=O)C(c1ccccc1)c1ccccc1)C2 [A3E]
EMA401 metabolite (peak at 3.7 min, m/z 314) in brain samples [1]: not detected
antiproliferative effect compared with EMA401 ([2]; A3E 10 μM vs EMA401 30 μM, 1% serum, CCK8 9 d): equivalent inhibition to native EMA401 at a three-fold lower dose
sensitivity of GBM96 ([2]; EMA401 30 μM): especially sensitive
reduction of tumor size vs vehicle control (U87-GFP/luc tumors [3]; A3E 25.88 mg/kg i.p. daily for 14 d, bioluminescent imaging (IVIS), n = 6): 40%
integrin β3 staining (angiogenesis) of tumor sections (U87-GFP/luc tumors [3]; n = 2, P = 0.17): reduction in integrin-β3 staining
apoptosis, TUNEL assay of tumor sections (U87-GFP/luc tumors [3]; n = 3, P = 0.056): apoptosis was enhanced
tumor area, H&E staining, vs saline group (U87-GFP/luc tumors [3]; n = 5, P = 0.084): consistently smaller
toxicity by body weight (U87-GFP/luc tumors [3]; subcutaneous or intracranial models, no significant weight loss over the study): no detectable toxicity
tumor size, volume and weight vs vehicle- or EMA401-treated groups (U87-GFP/luc tumors [4]; A3E 25.88 mg/kg i.p. daily, 21 d, NSG mice): significantly smaller size
efficacy compared with TMZ (U87-GFP/luc tumors [4]; A3E 25.88 mg/kg, TMZ 30 mg/kg, i.p. daily): slightly more effective than TMZ, though this was not significant

EMA401 metabolite (peak at 3.7 min, m/z 314) in brain samples [1]: a metabolite was identified
Compound: COc1ccc2c(c1OCc1ccccc1)C[C@@H](C(=O)O)N(C(=O)C(c1ccccc1)c1ccccc1)C2 [EMA401]
growth inhibition compared with PD123319 (TB77 cells [5]): significantly more potent growth inhibition than PD123319
spheroid invasiveness (TB48 spheroids): significantly reduced
spheroid growth sensitivity [6]: sensitive
cell-cycle parameters (TB77 cells [7]): No changes in cell-cycle parameters
antiproliferative potency compared with TMZ ([2]; EMA401 30 μM, TMZ 30 μM, 1% serum, CCK8 9 d): greater potency than TMZ
sensitivity of GBM96 ([2]; EMA401 30 μM): especially sensitive
early apoptotic cells (TB77 cells [8]): significant increase in early apoptotic cells
total segment length of endothelial tubes (hCMEC/D3): significantly reduced
growth inhibition of TMZ-insensitive GBM59 [9]: efficiently inhibited
number of differentially expressed genes vs untreated control (TB77 cells [10]): 5,498 genes
down-regulation of FGF18 (TB77 cells [10]; RNA-seq): 2.7 fold
down-regulation of G6PD (TB77 cells [10]; RNA-seq): 1.26 fold
down-regulation of PDK2 (TB77 cells [10]; RNA-seq): 1.29 fold
down-regulation of PDK4 (TB77 cells [10]; RNA-seq): 1.29 fold
down-regulation of PIDD1 (TB77 cells [10]; RNA-seq): 1.3 fold
down-regulation of TKT (TB77 cells [10]; RNA-seq): 1.33 fold
up-regulation of CASP3 (TB77 cells [10]; RNA-seq): 1.43 fold
up-regulation of MAP2K3 (TB77 cells [10]; RNA-seq): 1.7 fold
up-regulation of NFKB2 (TB77 cells [10]; RNA-seq): 1.5 fold
up-regulation of RelB (TB77 cells [10]; RNA-seq): 2.4 fold
up-regulation of TNFRSF21 (TB77 cells [10]; RNA-seq): 1.5 fold
number of unique differentially expressed genes (TB77 cells [10]): 4,211 genes
spheroid invasiveness (GBM96 spheroids): significantly reduced the invasiveness
IC50 (rat AT1R): 408 µM
sensitivity of GBM31 to growth inhibition (GBM31): insensitive
blood-brain barrier penetration [11]: inability of EMA401 to penetrate the blood–brain barrier
enhancement of caspase-3/7 activation ([12]; 24 h, luminescence, P < 0.0001): 30%
caspase-3/7 activation ([12]; 48 h): returned to baseline levels

Compound: Cc1cc(Cn2cnc3c2C[C@@H](C(=O)O)N(C(=O)C(c2ccccc2)c2ccccc2)C3)ccc1N(C)C [PD123319]
proliferation in the absence of exogenous AngII ([13]; 10 μM, significant in 8MG and TB77): inhibited the proliferation
effect of antagonist on AngII-enhanced growth [13]: blocked the enhanced growth
number of differentially expressed genes vs untreated control (TB77 cells [10]): 2,195 genes
number of unique differentially expressed genes (TB77 cells [10]): 908 genes
Kd (AT2R): 0.0717 µM
IC50 (rat AT1R): 210 µM

Compound: Cn1nnc2c(C(N)=O)ncn2c1=O [TMZ, temozolomide]
sensitivity of GBM59 to TMZ (GBM59): insensitive

Compound: CCCCc1nc(Cl)c(CO)n1Cc1ccc(-c2ccccc2-c2nn[nH]n2)cc1 [losartan]
effect of antagonist on AngII-enhanced growth [13]: no effects were observed

Compound: angiotensin II (DRVYIHPF; Angiotensin-2; UniProt P01019 25-32, looked up) [AngII]
cell growth with exogenous AngII ([13]; 10 nM AngII, SRB or CCK8): significantly enhanced
cell growth with exogenous AngII (TB82): minimally increased
selectivity for AT2R over AT1R (AT2R): 10 fold
Kd (AT2R): 0.0016 µM
